Assay results gathered from unrelated publications.
Each line is one published result; the experiments were not run side by side.
Read-out: enzyme activity
RET: Proto-oncogene tyrosine-protein kinase receptor Ret (RET, Homo sapiens, UniProt P07949)

| Structure (SMILES) | target | test | setting | remaining activity [%] |
| --- | --- | --- | --- | --- |
| COc1cc(Cl)c(C(=O)N[C@@H](CN[C@H]2CC[C@@H](N)CC2)Cc2ccc(C#N)cc2)cc1-c1ccc(CN[C@H](C)c2ccc(C)cc2)o1 | RET | inhibitor | 1 µM | 110 |
| Cc1[nH]c(/C=C2\C(=O)Nc3ccc(F)cc32)c(C)c1C(=O)N[C@H]1CCN(C(=O)N(C)C)C1 | RET | inhibitor | 0.1 µM | 62 |
| COCC(=O)Nc1cc(C(=O)NCCc2cnn(C)c2)cc2ncn(CCc3ccccc3)c12 | RET | inhibitor, radiometric | 0.1 µM | 118 |
| Cc1ccc(C(=O)Nc2ccc(CN3CCN(C)CC3)c(C(F)(F)F)c2)cc1C#Cc1cnc2cccnn12 | Proto-oncogene tyrosine-protein kinase receptor Ret (RET, Homo sapiens, UniProt P07949, M918T) | – | 23.5 nM | 1.4 |
| COc1cccc(NC(=O)Nc2c(-c3ccc(Cl)cc3)nn(-c3ccc(F)cc3)c2N)c1 | RET | inhibitor, radiometric | 0.1 µM | 110 |
| CCN(CC)CCNC(=O)c1c(C)[nH]c(/C=C2\C(=O)Nc3ccc(F)cc32)c1C | RET | inhibitor | 1 µM | 0 |
| CCCOc1ccc(OC)c(F)c1C(=O)c1ccc(C(=O)N[C@@H]2CNC[C@H]2NC(=O)c2ccc3[nH]ncc3c2)cc1 | RET | inhibitor | 50 nM | 100 |
| Cc1cnc(NC2CCOCC2)nc1-n1cnc(C(=O)NC(CN)c2cc(F)cc(Cl)c2)c1 (stereo not drawn) | Proto-oncogene tyrosine-protein kinase receptor Ret (RET, Homo sapiens, UniProt P07949, V804M) | inhibitor, radiometric | 1 µM | 100 |
| COc1cc(NC(=O)Nc2ccccc2Br)cc2sc(NC(=O)c3ccccc3)nc12 | RET | inhibitor, radiometric | 0.1 µM | 106 |
| Cc1sc(C(=O)NC2COC2)cc1-n1cc(NC(=O)Nc2c(F)cccc2Cl)cn1 | RET | inhibitor | 10 µM | 113 |
| CC(C)(C)c1nc2c(s1)c1nc(N)ncc1c1ccc(NS(=O)(=O)c3c(F)cccc3F)c(F)c12 | RET | inhibitor, radiometric | 1 µM | 69 |
| COC(=O)c1cccc(NC(=O)Nc2cc(C)c3nc(NC(=O)c4ccccc4)sc3c2)c1 | RET | inhibitor, radiometric | 0.1 µM | 109 |
